Series [1] relates to Mus musculus. As to the kind of experiment: Induction of PXR-dependent CYP3A11 protein expression in C57BL/6 mouse liver at 5 to 25 mg dosed as oral gavage as single bolus and measured after 24 hrs relative to control. In kind it is functional, organism-based. The method in brief: (§1)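 Male C57BL/6 mice, 6–7 weeks old, three per group. Single oral gavage bolus of 5, 10 or 25 mg in olive oil vehicle; vehicle-only controls. Killed at 24 h. Tissue PXR mRNA measured; PXR, CYP3A11 and MDR1 protein measured by immunoblot.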

Series [2] deals with Mus musculus. The series can be described thus: Induction of PXR protein expression in C57BL/6 mouse hepatic parenchyma assessed as induction of localization of PXR protein at sinusoidal endothelial cells at 5 to 25 mg dosed as oral gavage as single bolus and measured after 24 hrs by IHC analysis relative to control. The class given is functional, organism-based. The method in brief:
(§2)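 Male C57BL/6 mice, 6–7 weeks old, three per group. Single oral gavage bolus (5–25 mg) in olive oil; vehicle controls; killed at 24 h. Liver and gut formalin-fixed, paraffin-embedded; 4 μm sections stained with H&E. PXR IHC with polyclonal antibody at 1:200 on an automated stainer with polymer detection.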

In series [3] the target is T1, Nuclear receptor subfamily 1 group I member 2 (Homo sapiens, UniProt O75469).
T1 sequence (O75469 whole entry): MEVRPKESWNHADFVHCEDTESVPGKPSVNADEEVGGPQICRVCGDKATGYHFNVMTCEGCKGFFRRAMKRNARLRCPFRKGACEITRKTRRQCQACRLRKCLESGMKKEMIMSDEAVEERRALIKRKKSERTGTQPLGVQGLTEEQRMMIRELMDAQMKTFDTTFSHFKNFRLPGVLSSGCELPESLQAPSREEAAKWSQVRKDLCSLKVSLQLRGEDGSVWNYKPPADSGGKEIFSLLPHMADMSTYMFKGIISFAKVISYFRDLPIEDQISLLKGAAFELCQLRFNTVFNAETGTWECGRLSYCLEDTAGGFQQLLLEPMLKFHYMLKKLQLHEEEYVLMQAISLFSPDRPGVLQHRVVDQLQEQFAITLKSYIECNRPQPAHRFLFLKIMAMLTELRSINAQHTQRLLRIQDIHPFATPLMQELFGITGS
The series can be described thus: Agonist activity at PXR in human HT29 cells assessed as increase in CYP3A4 protein expression at 1 to 25 uM incubated for 24 hrs by immunoblot analysis. The class given is cell-based. A general note: Immunoblotting shows a protein as a band on a membrane.

Series [4] is described as follows: Toxicity in C57BL/6 mouse assessed as induction of organ damage at <=25 mg dosed as oral gavage as single bolus and measured after 24 hrs relative to control. In kind it is organism-based. The settings on record: in vivo. The method in brief:
(§3)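 Male C57BL/6 mice, 6–7 weeks old, three per group. Single oral gavage bolus of 5, 10, 25, 50 or 100 mg in olive oil vehicle. Observed at 24 h for mortality, gross appearance and behavior, then post-mortem examination of liver and main organs.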

Series [5] is described as follows: Toxicity in C57BL/6 mouse assessed as induction of liver damage at <=25 mg dosed as oral gavage as single bolus and measured after 24 hrs relative to control. The class given is organism-based. The settings on record: in vivo. A digest of the protocol:
as §3

The subject of series [6] is Mus musculus. The series can be described thus: Induction of PXR protein expression in C57BL/6 mouse intestine assessed as induction of localization of PXR protein at brush border of enterocytes at 10 mg dosed as oral gavage as single bolus and measured after 24 hrs by IHC analysis relative to control. The class given is functional, organism-based. A digest of the protocol: as §2

The subject of series [7] is Mus musculus. The series can be described thus: Induction of PXR protein expression in C57BL/6 mouse liver at 5 to 25 mg dosed as oral gavage as single bolus and measured after 24 hrs relative to control. In kind it is functional, organism-based. A digest of the protocol:
as §1

For series [8], the system named is Mus musculus. As to the kind of experiment: Induction of PXR-dependent CYP3A11 protein expression in C57BL/6 mouse intestine at 5 to 25 mg dosed as oral gavage as single bolus and measured after 24 hrs relative to control. In kind it is functional, organism-based. The method in brief: as §1
Series [9] deals with Mus musculus. The series can be described thus: Induction of PXR protein expression in C57BL/6 mouse hepatic parenchyma assessed as induction of localization of PXR protein at hepatocytes around centro-lobular veins at 25 mg dosed as oral gavage as single bolus and measured after 24 hrs by IHC analysis relative to control. In kind it is functional, organism-based. A digest of the protocol:
as §2

For series [10], the target named is T1, Nuclear receptor subfamily 1 group I member 2. The series can be described thus: Agonist activity at PXR in human HepaRG cells assessed as reversion of PXR antagonist sulforaphane-induced suppression of PXR expression at 10 uM incubated for 24 hrs by immunoblot analysis. In kind it is cell-based.
The target is the same in series [11]. As to the kind of experiment: Agonist activity at PXR in human HT29-MTX cells assessed as increase in CYP3A4 protein expression at 1 to 25 uM incubated for 24 hrs by immunoblot analysis. In kind it is cell-based.
The subject of series [12] is Mus musculus. As to the kind of experiment: Induction of PXR mRNA expression in C57BL/6 mouse liver at 5 to 25 mg dosed as oral gavage as single bolus and measured after 24 hrs relative to control. In kind it is functional, organism-based. A digest of the protocol:
as §1

In series [13] the target is T2, Oxysterols receptor LXR-beta (Homo sapiens) (UniProt P55055).
T2 sequence (whole entry): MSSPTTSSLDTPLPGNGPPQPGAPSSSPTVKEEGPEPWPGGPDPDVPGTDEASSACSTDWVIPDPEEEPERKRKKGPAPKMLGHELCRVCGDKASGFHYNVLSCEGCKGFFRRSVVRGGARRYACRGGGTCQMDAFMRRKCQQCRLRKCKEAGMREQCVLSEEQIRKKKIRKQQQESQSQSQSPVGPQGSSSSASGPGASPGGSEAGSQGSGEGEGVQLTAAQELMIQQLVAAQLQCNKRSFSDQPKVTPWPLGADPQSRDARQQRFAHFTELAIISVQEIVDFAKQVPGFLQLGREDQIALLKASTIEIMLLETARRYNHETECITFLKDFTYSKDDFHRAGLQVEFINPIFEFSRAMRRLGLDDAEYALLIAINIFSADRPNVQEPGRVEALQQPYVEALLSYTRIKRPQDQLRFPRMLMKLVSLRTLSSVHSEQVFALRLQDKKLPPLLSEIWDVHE
As to the kind of experiment: Agonist activity at LXR-beta (unknown origin) at 10 uM by coactivator recruitment based Alpha-screen assay. For orientation: Bead proximity is the source of the signal in Alpha formats.

In series [14] the target is T1, Nuclear receptor subfamily 1 group I member 2. As to the kind of experiment: Agonist activity at PXR in human HepaRG cells assessed as increase in PXR protein expression at 1 to 25 uM incubated for 24 hrs by immunoblot analysis. The class given is cell-based.
A short description of series [15]: Toxicity in C57BL/6 mouse assessed as mortality at 100 mg dosed as oral gavage as single bolus and measured after 24 hrs relative to control. In kind it is organism-based. As to conditions: in vivo, read-out: Activity. A digest of the protocol: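 Male C57BL/6 wild-type mice aged 6–7 weeks, 3 per group. Single bolus by oral gavage in an olive-oil vehicle, with vehicle-only controls and dose groups of 5, 10, 25, 50 and 100 mg. Animals were checked 24 h after dosing by gross appearance and behaviour, then killed, and liver and main organs were examined post-mortem.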

The target of series [16] is T1, Nuclear receptor subfamily 1 group I member 2. The series can be described thus: Agonist activity at PXR in human HT29-MTX cells assessed as increase in PXR protein expression at 1 to 25 uM incubated for 24 hrs by immunoblot analysis. In kind it is cell-based.
For series [17] the target is unchanged. The series can be described thus: Agonist activity at PXR in human HepG2 cells assessed as increase in PXR protein expression at 1 to 25 uM incubated for 24 hrs by immunoblot analysis. The class given is cell-based. The settings on record: hepg2, 24 h. The method in brief: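 HepG2 cells, passages 2–10, treated 24 h with 1 and 25 μM. Lysates sonicated on ice; 20 μg protein run on 10–12% SDS-PAGE and immunoblotted with anti-PXR or anti-CYP3A4. Bands normalized to housekeeping protein and expressed relative to control (=1).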

The subject of series [18] is Mus musculus. The series can be described thus: Induction of PXR mRNA expression in C57BL/6 mouse intestine at 5 to 25 mg dosed as oral gavage as single bolus and measured after 24 hrs relative to control. In kind it is functional, organism-based. The method in brief:
as §1

In ChEMBL document CHEMBL4402582, “Garcinoic Acid Is a Natural and Selective Agonist of Pregnane X Receptor” (J Med Chem, 2020) one finds Activity and mortality data, which are given here for one compound.

Activity calls are given as the source filed them. No cut-off for these calls is given here.

Take `C/C(=C\CC/C(C)=C/CC[C@]1(C)CCc2cc(O)cc(C)c2O1)CC/C=C(\C)C(=O)O`: the result with Mus musculus [1], with Mus musculus [2], in the series with Mus musculus [6], in the series with Mus musculus [8] and with Mus musculus [9] was Active. Besides, the Activity result was “Active” in series [3]; “Non-Toxic” in series [4]; “Non-Toxic” in [5]; “Dose-dependent effect” in the series with Mus musculus [7]; “Active” in series [10]; “Active” in series [11]. Besides, the Activity result in the series with Mus musculus [12] is “Dose-dependent effect”; in [14] it was “Active”; in series [16], “Active”; in [17] it was “Dose-dependent effect”; in the series with Mus musculus [18], “Dose-dependent effect”. Further, the outcome in [13] was inactive. In addition, the mortality at 24 h in [15] came to 100%.
